Measured values from different studies.
Each line is one published result; the experiments were not run side by side.
Target: Receptor tyrosine-protein kinase erbB-3 (ERBB3, Homo sapiens, UniProt P21860)

CCOC(=O)c1cc2cc(-c3cc(C(=O)NCc4ccc(C(=O)O)cc4)nn3C)ccc2[nH]1  remaining binding (cell-free assay; competition with immobilised ligand; 0.1 µM): 81%
Nc1ncc2c(n1)-c1c([nH]c3ccc(C#CC4CC4)cc13)CCCC2  remaining binding (binding; competition with immobilised ligand; 1 µM): 100%
CCCOc1ccc([C@H]2[C@H](C(=O)O)[C@@H](c3ccc4c(c3)OCO4)CN2CC(=O)Nc2c(CC)cccc2CC)cc1  remaining binding (cell-free assay; competition with immobilised ligand; 1 µM): 78%
CNC(=O)[C@@H]1CC[C@@H](n2c(-c3ccc4cnccc4c3)nc3ccc(C(=O)NCc4cccc(C(N)=O)c4)cc32)C1  remaining binding (binding; competition with immobilised ligand; 1 µM): 100%
FC(F)(F)Oc1cccc(-c2cnc3ccc(-c4ccncc4)nn23)c1  remaining binding (cell-free assay; competition with immobilised ligand; 5 µM): 19%
C[C@@H]1CCN(c2nccc(-c3cnn4ncccc34)n2)C1  remaining binding (binding; 1 µM): 100%
CC(=O)N1CCC(c2ccc(C(=O)NC(=N)N)cc2C(F)(F)F)CC1  remaining binding (cell-free assay; competition with immobilised ligand; 1 µM): 98%
COc1ncc2cc3ccccc3nc2c1C#N  remaining binding (cell-free assay; competition with immobilised ligand; 5 µM): 76%
O=C(Nc1c[nH]nc1C(=O)NC1CCNCC1)c1cc(F)cc(F)c1  remaining binding (binding; competition with immobilised ligand; 1 µM): 86%
CN(C)c1ncc(F)c(-c2cnn3ncccc23)n1  remaining binding (binding; 1 µM): 100%
COc1ccc2c(O[C@@H]3C[C@H]4C(=O)N[C@]5(C(=O)O)CC5/C=C\CCCCC[C@H](NC(=O)OC5CCCC5)C(=O)N4C3)cc(-c3csc(NC(=O)C(C)C)n3)nc2c1C (stereo partly shown)  remaining binding (cell-free assay; competition with immobilised ligand; 1 µM): 88%
CN(C)c1nccc(-c2cnn3ncccc23)n1  remaining binding (binding; 1 µM): 87%
O=C(Nc1ccc(Oc2ccc(F)cc2)cc1)N1CCc2ncccc2[C@H]1c1ccc(F)cc1  remaining binding (cell-free assay; competition with immobilised ligand; 1 µM): 100%
C[C@@H](c1ccc(-n2cnc3c(N)ncnc32)cc1)N1CCc2nn(C)c(Cc3ccccc3)c2C1=O  remaining binding (binding; competition with immobilised ligand; 0.1 µM): 55%
CN(CCCC(F)(F)F)c1nccc(-c2cnn3ncccc23)n1  remaining binding (binding; 1 µM): 100%
O=C(c1ccc(Nc2nccc(-c3cc4ccccc4s3)n2)cc1)N1CCC(N2CCCC2)CC1  remaining binding (binding; competition with immobilised ligand; 1 µM): 100%
N[C@H]1CCN(c2nccc(-c3cnn4ncccc34)n2)C1  remaining binding (binding; 1 µM): 97%
O=C(NCCCN1CCOCC1)c1ccc(Nc2ncc(Cl)c(-c3ccc(Cl)s3)n2)cc1  remaining binding (binding; competition with immobilised ligand; 1 µM): 91%
COc1cnc(Nc2cccc(S(N)(=O)=O)c2)nc1N1CCN(c2ccccc2)C(=O)C1  remaining binding (binding; competition with immobilised ligand; 1 µM): 98%
COc1ccnn2ncc(-c3ccnc(N(C)C)n3)c12  remaining binding (binding; 1 µM): 100%
O=C1CCc2cc(Nc3cc(OC4CCOCC4)c([N+](=O)[O-])cc3Cl)ccc2N1  remaining binding (cell-free assay; competition with immobilised ligand; 1 µM): 98%
O=C(c1ccc(Nc2ncc(Cl)c(-c3ccc(Cl)s3)n2)cc1)N1CCC(N2CCCC2)CC1  remaining binding (binding; competition with immobilised ligand; 1 µM): 100%
